Shown are actives, neighbours in structure and some others; about 1.6% of the full set was active somewhere.
pCIP destab: lowers stability of the mouse p/CIP coactivator protein; 290,000 compounds, 0.01% hits; Q05BA5; AID 1984; decrease of EGFP signal, % at 10 µM; F442A p/CIP-EGFP cells, EGFP fluorescence, 16 h;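 active = EGFP signal decrease of at least 30% at 10 µM or well 3 SD below plate mean, unless failing retest; inactive = the rest, including hits failing retest or dose response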
MsrA inh: bovine MsrA inhibition | 360,000 compounds, 0.75% hits | AID 651718 | purified bovine MsrA, absorbance read-out | inhibition, % at 15.5 µM; in the data active = inhibition above about 4.5%
MsrA act: activators of bovine methionine sulfoxide reductase A | purified bovine MsrA, absorbance read-out | 360,000 compounds, 0.3% hits | activation, % at 10.6 µM | AID 602163; in the data active = activation above about 7.5%
MT1-MMP act inh: blocks activation of human MT1-MMP; HT1080 RFP-PRO-GFP cells, GFP/RFP ratio fluorescence, overnight; percent of plate control window, DMSO zero; GFP/RFP ratio change, % at 20 µM; 360,000 compounds, 0.061% hits; AID 651647;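 active = GFP/RFP ratio change of at least 30% with cell ATP level not reduced by more than half and red fluorescence within 50% of control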
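Material – HT1080 RFP-PRO-GFP cells · Control set – DMSO wells and RFP-L50D-GFP cells · Incubation – overnight cell settling, then overnight compound exposure, 37 °C, 5% CO2 · Compound dosing – single-point 20 µM compound, 1% DMSO · Read-out – GFP/RFP fluorescence ratio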
SKN-1 block: inhibitors of C. elegans SKN-1. C. elegans VP596 Pgst-4::GFP/RFP ratio, acrylamide-induced, 24 h. inhibition, % at 21.8 µM. 360,000 compounds, 0.49% hits;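 active = interference check ratio from 0.5 to 1.5 plus GFP to RFP signal ratio inhibition reaching or exceeding a fixed threshold, cut at about 30% in these data, passing the limit was not always enough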
A number is an active result; i = inactive; nt = no result shown.

SMILES	pCIP destab	MsrA inh	MsrA act	MT1-MMP act inh	SKN-1 block
COc1ccc(/C=C/C(=O)c2nc3ccccc3n2CC(=O)c2ccc(OC)cc2)cc1	i	i	i	i	44.5
Cc1ccc(F)c(C2C3C=CCC(c4cccc(-c5ccc(N(C)C)cc5)c4)C3C(=O)N2Cc2ccccc2)c1 (stereo not drawn)	i	i	i	i	44
CCCN1CCCCC(NC(C)=O)C1=O (stereo not drawn)	nt	i	nt	nt	nt
C[C@H](O)[C@@H]1C(=O)N2CCc3c([nH]c4cccc(-c5ccccc5)c34)[C@@H]2C[C@@H]1N(C)C(=O)c1ccccc1	nt	i	nt	nt	nt
C(=C\c1nnc(-c2cccs2)o1)/c1ccccc1	i	i	i	i	76.9
CCOc1ccc(NC(=O)C2CCCN(S(=O)(=O)c3c(C)nn(C)c3C)C2)cc1 (stereo not drawn)	i	i	i	i	34
c1ccc2c(Nc3nc4c(s3)CCCC4)cccc2c1	i	i	i	i	45
O=c1[nH]c(-c2ccccc2)nc2sc(-c3ccccc3)cc12	i	i	i	i	i
COc1ccc(-c2cccc3[nH]c4c(c23)CCN2C(=O)[C@H]3[C@H](C)ON(C)[C@H]3C[C@@H]42)cc1	nt	i	nt	nt	nt
COCCn1c(SCC(=O)Nc2cc(C)on2)nc2c(c1=O)SC(C)C2 (stereo not drawn)	i	i	i	i	i
Fc1ccc(CSc2nnc(-c3cccs3)o2)cc1	i	i	i	i	58.3
O=C(CN(Cc1ccco1)C(=O)CNS(=O)(=O)c1ccc(Cl)cc1)NC1CCCCC1	i	i	i	i	38
Nc1cc(=O)[nH]c(SCC(=O)Nc2ccc(S(=O)(=O)N3CCOCC3)cc2)n1	i	i	i	i	35
C(=C\c1nc(-c2cccnc2)no1)/c1ccccc1	i	i	i	i	66
Cc1cc(C)n(C(=O)c2ccc(C)o2)n1	i	i	i	i	i
Cc1ccc(N=C2NC(=O)/C(=C/c3cccn3C)S2)cc1	i	i	i	i	i
COc1ccccc1CCn1cnc(-c2cccc(F)c2)c1C(C)C	nt	i	nt	nt	nt
CCOC(=O)/C(C#N)=C/c1ccc(OC)c(OC)c1	i	i	i	i	i
CC(=O)C1=C(O)C=C(c2ccco2)CC1c1ccco1 (stereo not drawn)	i	4.8	i	i	i
CCOC(=O)N1CCC(NC(=O)c2cccn3c(=O)c4cc(Br)ccc4nc23)CC1	40	i	i	i	i
COc1nccnc1NS(=O)(=O)c1ccc(NS(=O)(=O)c2ccc(NC(C)=O)cc2)cc1	i	i	i	i	i
COCc1[nH]nc2c1C(c1ccc(C)cc1)NC2=O (stereo not drawn)	nt	i	nt	nt	nt
CN(C)c1ccc(/C=C(/NC(=O)c2ccccc2)C(=O)NCCN2CCOCC2)cc1	i	4.6	i	i	i
COC(=O)c1[nH]c2ccccc2c1NC(=O)Oc1ccccc1	i	i	i	i	i
O=C(CN1CCN(c2ncc(C(F)(F)F)cc2Cl)CC1)N1CCN(c2ncc(C(F)(F)F)cc2Cl)CC1	i	i	i	i	i
SMILES	pCIP destab	MsrA inh	MsrA act	MT1-MMP act inh	SKN-1 block
N/C(=N\OC(=O)c1ccc(Cl)cc1Cl)c1ccccc1	i	i	i	i	56.0
COC(=O)CC#C[C@H](C)[C@@H](NS(=O)(=O)c1ccc([N+](=O)[O-])cc1)C(C)(C)C	nt	i	nt	nt	nt
C#CCNC(=O)C[C@H]1C[C@@]2(C(=O)OC)C(=C[C@H](C(C)C)O[C@@H]2C2CC2)N(Cc2ccccc2)C1=O	nt	i	nt	nt	nt
O=C1C(Cl)=C(NCCc2ccccc2)C(=O)N1CCc1ccccc1	i	i	i	i	i
Cc1ccc(-c2nc3c(C)cc(Br)cn3c2Cc2ccsc2)cc1	nt	i	i	i	i
Cc1cc(C(=O)OCC(=O)Nc2ccc(S(N)(=O)=O)cc2)c2ccccc2n1	61.7	i	i	i	i
Cc1ccc(C(=O)Nc2nc(-c3ccc(F)cc3)cs2)o1	i	i	i	i	36
Clc1ccc(-c2csc(N/N=C/c3ccco3)n2)cc1	i	i	i	i	91
COc1ccccc1/C=C/C=N/NC(=O)c1ccccn1	i	4.6	i	i	i
CCN1CCN(C2=C(NS(=O)(=O)c3ccc(C)cc3)C(=O)c3ccccc3C2=O)CC1	i	i	i	i	i
CCOc1cc(/C=C2/NC(=O)N(CC(=O)Nc3cccc(C)c3)C2=O)ccc1O	i	i	i	i	i
Cc1ccc2nc(-c3ccc(NC(=S)NC4CC(C)(C)NC(C)(C)C4)cc3)sc2c1	i	i	i	i	84
C#CCNC(=O)C[C@H]1C[C@@]2(C(=O)OC)C(=C[C@H](C(C)(C)C)O[C@@H]2C)N(Cc2ccccc2)C1=O	nt	i	nt	nt	nt
Nc1nc2c(ncn2[C@@H]2O[C@H](C(=O)N[C@@H](Cc3ccccc3)C(=O)NCc3ccc4c(c3)OCO4)[C@@H](O)[C@H]2O)c(=O)[nH]1	nt	i	nt	nt	nt
CCCCN1C(C)=CC(=C2C(=O)c3ccccc3C2=O)C=C1C	i	i	i	i	38
COc1ccccc1C1CC(c2ccc(NS(C)(=O)=O)cc2)=NN1S(=O)(=O)c1ccccc1 (stereo not drawn)	i	i	i	i	i
COc1ccc(C(=O)N/C(=C/c2cccs2)C(=O)NC(C)(C)C)cc1OC	i	i	i	i	i
C#CCN(Cc1ccco1)C(=O)c1nnc2c3cc(OC)ccc3n(S(=O)(=O)c3ccc(OC)cc3)c2n1	nt	i	nt	nt	nt
Cc1cc(Br)cn2c(Cc3ccsc3)c(-c3ccccc3)nc12	nt	i	i	i	36.5
COc1ccc(/C=C(\C)C(=O)c2c(C)cc(C)[nH]c2=O)cc1	nt	i	i	i	i
COc1ccc(/C=N/NC(=O)c2cc[n+]([O-])cc2)cc1OC	i	nt	i	i	i
C=CCn1cc(-c2cccc(Cl)c2)cc(C#N)c1=O	i	i	i	i	40.3
Cc1ccc(N=C2NC(=O)/C(=C\c3ccc(C)s3)S2)cc1	i	i	i	i	38
O=C(c1cc(-c2ccccc2)on1)N1CCc2ccccc2C1	i	i	i	i	37
CCCCOC(=O)Nc1ccc(N2CCCCC2)cc1	i	i	i	i	46
SMILES	pCIP destab	MsrA inh	MsrA act	MT1-MMP act inh	SKN-1 block
Cc1ccc(NS(=O)(=O)c2ccc3c(c2)n(C)c(=O)n3C)cc1	i	nt	i	i	i
Cc1ccc(/C=N/n2c(C)n[nH]c2=S)o1	i	4.6	i	i	i
Brc1ccc(-c2csc(N/N=C/c3ccco3)n2)cc1	i	i	i	i	65
COC(=O)c1cc2c(c3c4cc(F)ccc4n(S(=O)(=O)c4cccc(C)c4)c13)C(=O)N(Cc1ccccc1OC)C2	nt	i	nt	nt	nt
Cc1ccccc1S(=O)(=O)N1CCCc2nc(-c3ccccc3)ccc21	nt	i	nt	nt	nt
CC(=Nc1ccc(Cl)cc1N)c1c(O)cc(C)oc1=O	nt	i	nt	nt	nt
CCOc1ccc(-n2c(C)nc3cc(C(=O)NCc4ccco4)ccc32)cc1	i	i	i	i	i
COC(=O)[C@]12C[C@H](CC(=O)NCc3ccc(C)o3)C(=O)N(Cc3ccc4c(c3)OCO4)C1=C[C@H](COCc1ccccc1)O[C@@H]2C	nt	i	nt	nt	nt
COc1cccc(/C=N/NC(=O)c2cnccn2)c1	i	i	i	i	i

Compound activity: PubChem, several laboratories
